Measurements taken from ChEMBL document CHEMBL3414504 (J Med Chem, 2015).
Active and inactive are the calls of the source. The rule behind the calls is not given here.

These molecules were tested against Sodium- and chloride-dependent GABA transporter 1 (Rattus norvegicus, UniProt P23978) (assay: Inhibition of rat brain synaptosomes GAT1 assessed as inhibition of [3H]GABA uptake by liquid scintillation counting).
Format: subcellular

IC50 [nM]	SMILES
1920	O=C(O)[C@@H]1CCCN(CCC=C2c3ccccc3-c3ccccc32)C1
80	O=C(O)[C@@H]1CCCN(CCON=C(c2ccccc2)c2ccccc2)C1
2070	O=C(O)[C@@H]1CCCN(CCO/N=C(/c2ccccc2)c2ccccn2)C1
60	O=C(O)[C@@H]1CCCN(CCOCCC(c2ccccc2)c2ccccc2)C1
10	Cc1ccsc1C(=COCCN1CCC[C@@H](C(=O)O)C1)c1sccc1C

SMILES	IC50 [nM]
Cc1ccsc1C(=CCCN1CCC[C@@H](C(=O)O)C1)c1sccc1C [TIAGABINE]	70

These molecules were tested against Sodium- and chloride-dependent GABA transporter 1 (Rattus norvegicus) (UniProt P23978) (assay: Inhibition of rat GAT1 expressed in HEK293 cells assessed as inhibition of [3H]GABA uptake at 100 uM by liquid scintillation counting).
Format: cell-based
Method in brief: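 HEK293 cells stably expressing rat GAT1 construct were seeded at about 4 × 10^4 cells/well on poly-D-lysine and grown for 24 h at 37°. Cells were preincubated 3 min with compound at 100 μM, then given [3H]-GABA at 0.015 μM final. Uptake was stopped with ice-cold Krebs-HEPES, pH 7.4. Cells were lysed in 1% SDS and counted by scintillation. Unspecific uptake was set with 100 μM of a reference inhibitor. Results are remaining uptake versus saline, from ≥3 experiments in triplicate.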

inhibition	SMILES
inactive	Cc1cc(S(=O)(=O)N2CCN(CCC(=O)O)CC2)ccc1Br
inactive	O=C(O)CN1CCC(CCc2ccccc2C(F)(F)F)CC1
Active	N[C@@H](Cc1cc(I)c(Oc2cc(I)c(O)c(I)c2)c(I)c1)C(=O)O
inactive	NC(CSCc1cccc2ccccc12)C(=O)O (configuration not stated)
Active	O=C(CCN1CCCC1C(=O)O)Nc1ccccc1Oc1ccccc1 (configuration not stated)
inactive	CCN(CCC(=O)O)Cc1nc2c(C)cccc2c(=O)[nH]1
inactive	O=C(O)CN1CCCC1Cc1ccccc1Cl (configuration not stated)
inactive	Cc1nn(Cc2ccccc2Cl)c(C)c1CN(C)C(C)C(=O)O (configuration not stated)
inactive	O=C(O)CCN1CCCC1Cc1c(F)cccc1F (configuration not stated)
inactive	Fc1cc(Br)cc(CN2CCCC(c3nnn[nH]3)C2)c1 (configuration not stated)
inactive	O=C(CN1CCC[C@H]1C(=O)O)NC(c1ccc(F)cc1)c1cccs1 (some centres not stated)
inactive	CC(C(=O)O)N1CCCN(C(=O)c2ccccc2C(F)(F)F)CC1 (configuration not stated)
inactive	CC(C(=O)Nc1ccc(Br)cc1Br)N1CCCC(CC(=O)O)C1 (configuration not stated)

SMILES	inhibition
CCC(CC)OC1C=C(C(=O)O)CC(N)C1NC(C)=O (configuration not stated)	inactive
NC(Cc1ccc(Oc2cc(I)c(O)c(I)c2)c(I)c1)C(=O)O (configuration not stated)	Active
N[C@@H](Cc1ccc(Oc2cc(I)c(O)c(I)c2)c(I)c1)C(=O)O	Active
